Hits are enriched below; roughly 3.1% of the tested compounds scored in any of these assays.
T cruzi inh: T. cruzi replication inhibition. T. cruzi beta-gal in NIH3T3, luminescence, 90 h. inhibition, % (no concentration beside the values). actives 1.4% (n = 300,000). AID 1885;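 active = mean inhibition across valid replicates above about 55%, limit read from the data; inconclusive = mean below that limit but half or more replicates reach it; inactive = mean below it, under half of replicates reach it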;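 also: signal also drops with host cell toxicity which is not excluded here; 0% = plate median of DMSO wells and 100% = zero luminescence signal; higher percent means less beta-gal luminescence so fewer parasites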
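System: NIH/3T3 fibroblasts plus reporter T. cruzi. Medium: DMEM plus 2% FBS. Probe or stimulus: 5000 reporter trypomastigotes per well. Compound: single 50 nL compound addition per well in DMSO. Incubation: co-culture of at least 90 h after 3 h attachment. Detection: GalScreen β-gal luminescence, detergent lysis, 60 min. Evaluation: parasite load inhibition, %.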
A1 inh: inhibitors of the anti-apoptotic protein A1, read as caspase activation; AID 2462; actives 0.066% (n = 330,000); MEF A1-2A-BIM cells, Caspase-Glo 3/7 luminescence, 3 h; percent of clofoctol response, vehicle zero; caspase activation, % (no concentration beside the values);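 active = over half of replicate activation scores above 10%, or exactly half above 10 with the replicate mean above 10; inconclusive = replicate mean below 10 yet half the replicates above 10; inactive = over half of replicates below 10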
CSC inhib: cancer stem cell inhibition; cancer stem cell-like cells viability, luminescence; actives 1.1% (n = 300,000); inhibition, % at 7.5 µM; AID 2717; in the data active = inhibition above about 75%; inconclusive = no clear call, values can overlap the other calls; tested in HMLE shEcad cells
H9c2 TAG inh: triacylglycerol accumulation inhibition; inhibition, % at 12.5 µM; H9c2 cells, Nile Red lipid (TAG) fluorescence; cells loaded with 200 µM oleic acid; actives 0.66% (n = 230,000);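 active = pattern-corrected inhibition of lipid staining of at least 50% with the nuclear-stain viability signal not falling by more than 50%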;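 also: 0% = DMSO wells and 100% = triacsin C control wells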
Calb FLC: affects C. albicans growth with fluconazole; AID 1979; actives 0.57% (n = 300,000); growth inhibition, % (no concentration beside the values); C. albicans CaCi-2 + fluconazole, Alamar Blue growth, 48 h;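 active = growth inhibition above about 58% in most replicates, limit read from the data, passing the limit was not always enough; inconclusive = exactly half the replicates above a set limit; inactive = most replicates below a set limit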;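 also: all wells also contain fluconazole at 8 µg/ml as a sub-toxic cotreatment; 0% = median of DMSO wells and 100% = median of geldanamycin control wells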
Beta apoptosis: blocks beta cell apoptosis | INS-1E cytokine-induced death, ATP luminescence, 48 h; percent of positive-control rescue, neutral wells zero | protection from apoptosis, % (test concentration not listed) | actives 0.8% (n = 300,000) | AID 435005;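 active = Every replicate reaches about 75%, or at least half do and their mean reaches it too, limit read from the data; inconclusive = At least half of replicates reach the limit but their mean does not; inactive = Under half of replicates reach the limit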;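 also: 0% = cytokine-treated negative control wells and 100% = positive control rescue; higher means more ATP so stronger rescue from cytokine killing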
The depositor's hits bear a star; ? = inconclusive; . = no result shown.

SMILES | T cruzi inh | A1 inh | CSC inhib | H9c2 TAG inh | Calb FLC | Beta apoptosis
Cc1cc(C)c(C)c(S(=O)(=O)N2CCN(C(=O)c3cc(S(=O)(=O)N4CCOCC4)ccc3F)CC2)c1C | . | 1.8 | -2.8 | 12.5 | . | -1.5
c1ccc(Nc2cccc(Nc3ccccc3)c2)cc1 | 64.9* | 0.9 | -9.0 | . | 2.1 | 0.1
COc1ccc(-c2[nH]ncc2N=Nc2ccccc2)cc1 | 6.4 | -0.1 | 94.0* | 7.6 | -1.5 | -14.0
C/C(=N\Nc1ccc2nncn2n1)c1ccccn1 | 63.4* | -0.1 | 98.5* | 18.5 | 2.2 | 79.6*
COc1ccc(/C=C/C(=O)NCc2cccnc2)cc1 | 3.7 | -0.8 | -0.5 | . | -3.0 | 1.5
O=C(NCC1CCCN(Cc2nccs2)C1)c1cccc2ccccc12 (stereo unspecified) | 4.6 | 0.2 | 1.6 | 9.3 | 2.7 | .
CC(=O)Nc1ccc(NC(=O)C(C)OC(=O)/C=C/c2cn(-c3ccccc3)nc2-c2cccnc2)cc1 (stereo unspecified) | 7.3 | 15.7* | -2.4 | . | -1.7 | 16.4
Cc1ccccc1Oc1ccc2c(c1)[C@@H]1C[C@H](N(C)C(=O)c3ccc(C#N)cc3)[C@H]([C@H](C)O)C(=O)N1CC2 | . | . | . | 1.3 | . | .
CC(=O)NC12CC3CC(C1)CC(C(=O)N(C)CC(=O)Nc1cccc(F)c1)(C3)C2 | . | -0.1 | -25.9 | -9.2 | . | 3.9
CC1CCCC(NC(=O)NC(=O)COC(=O)C2=NN(c3ccccc3)C(=O)CC2)C1C (stereo unspecified) | . | . | . | -8.7 | . | .
Cc1cccc(NC(=O)CCN2CCN(C/C=C/c3ccccc3)CC2)c1 | 40.5 | -0.2 | 18.7 | 13.9 | 2.5 | 3.1
NS(=O)(=O)c1ccc(NC2=CC(=O)C(=O)c3ccccc32)cc1 | 8.6 | 0.8 | 60.9 | . | 41.7 | 63.7
NC1=NC[C@H](Cc2ccc(O)cc2)N1CCC12CC3CC(CC(C3)C1)C2 | 20.1 | 2.2 | -6.8 | -0.1 | 106.3* | 3.0
O=C1NC(=Nc2ccccc2Cl)S/C1=C\c1cccc([N+](=O)[O-])c1O | 5.4 | -2.5 | 33.9 | . | 94.9* | .
CC[C@]12c3[nH]c4ccccc4c3CCN1C(=O)C(CC(=O)NCc1ccc(OC)c(OC)c1)C[C@@H]2C(=O)N1CCN(C(=O)C2CC2)CC1 (stereo partly specified) | . | -1.3 | . | -1.4 | . | 0.3
CC(=O)Nc1cccc(Oc2nc(-c3ccccn3)nc3ccccc23)c1 | -13.8 | 0.4 | 32.4 | 23.6 | -1.0 | 14.1
O=[N+]([O-])c1ccccc1N/N=C/c1cccc(O)c1O | -23.8 | -8.0 | 86.4* | 34.5 | 28.9 | 20.4
C=CC(=O)NCC1OCCc2ccccc21 (stereo unspecified) | -3.3 | 0.2 | -9.4 | 14.5 | -1.6 | 0.4
COc1ccc(CCNC(=O)c2c(Cl)ccc(Cl)c2OC)cc1OC | 5.3 | 1.7 | -0.3 | . | -4.1 | -1.3
CC(=O)NC(=S)Nc1ccc(S(=O)(=O)N(C)Cc2ccccc2)cc1 | 68.3* | -0.7 | 6.2 | -8.1 | 0.1 | 2.3
O=C(N/N=C/c1ccc(O)cc1)c1cc(-c2ccccc2)nc2ccccc12 | 3.9 | -1.7 | 15.4 | . | 18.4 | 8.9
N#Cc1cc([N+](=O)[O-])ccc1NC(=O)COC(=O)CC1CCCC1 | -7.9 | 0.1 | -5.2 | . | -2.0 | -2.0
COc1ccc2[nH]c(C)c(CCN(Cc3cccs3)C(=S)Nc3cccc(F)c3)c2c1 | 62.9* | -0.3 | 7.3 | 17.8 | 7.8 | -0.4
COc1cc([N+](=O)[O-])cc(/C=N/NC(=O)c2cc(-c3ccccc3)nc3ccccc23)c1O | 10.7 | -1.0 | 56.2 | 22.2 | 88.5* | 79.0*
COc1ccc(C(Nc2cc(C)ccn2)c2ccc3ccc(C)nc3c2O)cc1 (stereo unspecified) | 59.0* | -0.1 | 25.5 | 2.3 | -1.1 | -27.8
SMILES | T cruzi inh | A1 inh | CSC inhib | H9c2 TAG inh | Calb FLC | Beta apoptosis
Cc1occc(=O)c1OC(=O)Nc1ccc(Cl)c(Cl)c1 | . | 0.4 | 37.7 | . | . | 105.7*
NC(N)=Nc1nc(-c2ccccc2)c2ccccc2n1 | 80.6* | -0.4 | 17.1 | 17.4 | 19.0 | .
COCCOc1cc(NC(=O)c2sccc2Oc2ccc([N+](=O)[O-])cc2F)c(Cl)cc1Cl | 36.6 | -0.9 | 25.6 | -3.7 | -9.2 | .
c1ccc(NNC2=NCCCCC2)cc1 | 13.0 | 0.9 | 84.0* | . | -15.8 | 1.6
Cc1cc(N2CCCC2)nc2ccc(NC(=S)NCCCN3CCC(C)CC3)cc12 | 60.0* | 0.3 | 2.4 | 23.4 | -0.9 | 9.4
Cc1ccc(NCCN(C)C)c2c(=O)c3cc(O)ccc3sc12 | . | . | . | 63.3* | . | .
COc1ccc(C)cc1S(=O)(=O)N1CCCC(C(=O)NC2CC2)C1 (stereo unspecified) | -5.5 | 0.1 | . | -10.2 | 3.4 | .
O=Nc1ccc(O)c2ncccc12 | 22.3 | -0.1 | 36.8 | 67.2* | -11.5 | 42.5
Cc1ccc(S(=O)(=O)CC(CN2CCCCC2)N2CCCCC2)cc1 (stereo unspecified) | 2.9 | . | . | . | -25.0 | .
CCCCn1c2nc3ccccc3nc2c2c(=O)n(C(C)CC)cnc21 (stereo unspecified) | 22.6 | 0.0 | -0.9 | . | 29.9 | 7.5
COc1ccc(/C=N/Nc2cc(N3CCCC3)nc(N3CCCC3)n2)cc1 | 67.0* | -0.1 | 91.7* | . | 25.3 | 56.1
CCC(=O)NC(c1ccc(C)cc1)c1cc([N+](=O)[O-])c2cccnc2c1O (stereo unspecified) | 63.0* | -1.8 | 100.4* | . | 109.8* | 83.1*
c1ccc(CNc2c3ccccc3nc3ccccc23)cc1 | 57.0* | -0.5 | 51.7 | . | 1.4 | 98.3*
CCC(=O)NC(c1cc(Cl)c2cccnc2c1O)C(C)C (stereo unspecified) | . | 0.2 | 34.5 | 37.8 | . | 104.7*
CCc1ccc(OCCNC(=O)c2ccccc2SCc2ccc(F)cc2)cc1 | 56.7* | -0.1 | 23.5 | . | 1.0 | 2.9
O=C(N/N=C/c1c(O)ccc2ccccc12)c1cccnc1 | 66.2* | -0.2 | ? | . | 100.0* | 96.4*
CN(C)S(=O)(=O)N1CCN(CC(O)COc2ccc3cc(Br)ccc3c2)CC1 (stereo unspecified) | 18.2 | -0.4 | 26.1 | . | 0.6 | 4.9
CCCOc1ccc(C(=O)N(Cc2cccs2)C2CCS(=O)(=O)C2)cc1 (stereo unspecified) | -7.1 | 0.3 | 9.9 | -4.6 | 6.7 | 1.6
Cc1sc(NC(=O)c2ccco2)c(C(c2cccnc2)N2CCC(C)CC2)c1C (stereo unspecified) | 72.4* | 0.0 | -3.9 | -51.9 | -4.5 | -0.9
O=C(N/N=C/c1ccc(O)cc1)c1csc2ccccc12 | 2.8 | 0.5 | 0.3 | 12.1 | 113.8* | -3.7
CCc1c(C)nc2cc(-c3cc(OC)cc(OC)c3)nn2c1N1CCCC1 | 26.1 | -0.2 | 83.3* | . | 5.3 | 9.7
O=C(Nc1cc(C(F)(F)F)cc(C(F)(F)F)c1)Nc1cnn(-c2ccc([N+](=O)[O-])cc2)c1C(F)(F)F | -6.6 | 0.9 | 101.9* | 0.2 | -12.1 | 115.7*
COc1ccccc1CN1CC(C(=O)NCCN(C)CCc2ccccc2)CCC1=O (stereo unspecified) | 60.4* | 1.9 | -8.5 | -14.8 | -3.0 | -6.1
O=C(Cn1ccc(NC(=O)OCc2ccccc2)nc1=O)NCCCN1CCCC1=O | . | 0.8 | 7.5 | 1.5 | . | -0.5
CC(OC(=O)C1CC1)C(=O)Nc1cccc(S(=O)(=O)N2CCOCC2)c1 (stereo unspecified) | . | -0.3 | -13.0 | 1.7 | . | -2.5
Cc1ccc(C(=O)N/N=C/c2ccc([N+](=O)[O-])s2)cc1 | 57.5* | 0.4 | -1.2 | -7.2 | -3.6 | -55.7
CS(=O)(=O)c1nc(-c2ccc(Br)cc2)cc(-c2ccccc2)c1C#N | 35.7 | -1.2 | 86.0* | 79.1* | 0.9 | 18.9

Compound activity (PubChem BioAssay)
